Compound activity as filed in PubChem BioAssay.
Dynein cargo inh – inhibitors of GR-EGFP nuclear translocation, primary screen, dynein cargo transport inhibitor project, imaging, high-content, 3617.4 mouse cells. AID 1381, 2008. z-score, hits read low. test concentration mostly 20 µM; stimulated with dexamethasone, 1 µM; hits give low values. actives 0.47% (n = 220,000);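 active = plate z-score of nuclear minus cytoplasmic receptor signal below a set negative limit, without overly bright fluorescence or cell loss, cut at about -3.5 in these data, passing the limit was not always enough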;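 note: z-score of nuclear minus cytoplasmic ring GR-EGFP intensity difference per well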
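Buffer or medium – tet-free medium with charcoal-stripped serum · Signal – automated 10x imaging of fixed Hoechst-stained cells · Also added – dexamethasone agonist, 1.0 µM final, for 30 min · Incubation – induction 48 h, compound 1 h, agonist 30 min · Read-out – GR-EGFP nuclear translocation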
Autophagy mod – autophagy modulators in MEF cells, primary screen, imaging, high-content, MEF GFP-LC3; MEF GFP-LC3 puncta imaging; test concentration mostly 10 µM; calls only at 10 µM (by protocol); actives 0.98% (n = 190,000); AID 463193, 2010;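 active = percentage of spot-positive cells more than 3 SD above its plate mean, without a fluorescence outlier flag or 80% toxicity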
bCat nuc transl – modulators of beta-catenin nuclear translocation, primary screen, imaging, HeLa cells, immunofluorescence, high-content; nuclear translocation activity, % at 5 µM; actives 0.3% (n = 190,000); AID 1665, 2009;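 active = nuclear translocation activity above 50% at 5 µM, with a well cell count of 50 or more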;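 note: per-cell ratio of nuclear to cytoplasmic median beta-catenin stain intensity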
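System: HeLa cells, endogenous beta-catenin; compound dosing: 5 µM primary single dose, 0.1% DMSO, 0.02–20 µM confirmation series; incubation: 24 h compound exposure at 37°C, 5% CO2; signal: beta-catenin immunofluorescence imaging with DAPI; evaluation: % activation, nuclear-to-cytoplasmic median beta-catenin signal ratio per cell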
L major viab – Leishmania major promastigote growth inhibition, primary screen; Leishmania major promastigotes, resazurin fluorescence viability; inhibition, % at 10 µM; actives 9% (n = 200,000); in the data active = inhibition above about 50%;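 note: promastigotes grown with compound for 44 hours at 28 °C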
CHOP inh – inhibitors of CHOP promoter induction, primary screen, cell-based, unfolded protein response, luciferase reporter. CHO-K1 CHOP-promoter luciferase, tunicamycin-induced, 15-18 h. inhibition, % at 10 µM. actives 3.8% (n = 220,000). AID 2732, 2010;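 active = compounds that reduced the stress-induced luciferase reporter signal by more than about 70% of percent inhibition, limit read from the data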
MT stabilize HCS – microtubule stabilizers in HeLa cells, primary screen, imaging, high-content imaging | % tubulin-high responders, % at 10 µM | actives 0.83% (n = 200,000) | HeLa tubulin immunostaining HCS, 24 h; share of cells brighter than vehicle mean+2SD;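 active = plate Z-score above 3 for both tubulin-high and condensed-nucleus cell shares, with cell loss under 80%, at 10 µM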;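 note: anti alpha tubulin signal scored within the nucleus-defined area of each cell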
Each line names hits and unclear results; the compound was inactive in the other large screens. Compounds with a hit are over-represented: about 12% of the library has one in this group of screens.

COCCn1nnnc1C(c1ccccc1OC)N1CCc2ccccc2C1 (stereo not given)	L major viab 85 (no result: bCat nuc transl, CHOP inh)
Cc1cccc2[nH]c3c(N4CC=C(c5ccc(F)cc5)CC4)ncnc3c12	none (no result: Autophagy mod, L major viab, MT stabilize HCS)
O=c1oc(-c2ccc(Br)o2)nc2ccccc12	none
OC(COc1cccc2ccccc12)CN1CCN(c2ccccc2Cl)CC1 (stereo not given)	CHOP inh 76 (no result: Autophagy mod, L major viab, MT stabilize HCS)
Cc1noc(C)c1COc1ccc(CC(=O)NC2CCCCCC2)cc1	none
COC(=O)c1oc2ccc(Br)cc2c1NC(=O)CCCN1C(=O)c2ccccc2C1=O	CHOP inh 95
CN1C(=O)/C(=C/c2ccccc2Cl)Sc2ccc(C(=O)NCc3cccnc3)cc21	CHOP inh 81 (no result: bCat nuc transl)
O=c1c2c([nH]c3ccccc13)CCCCCC2	L major viab 64 (no result: bCat nuc transl)
Cn1c(-c2ccc(Br)cc2)cnc1NCc1cccnc1	L major viab 100
CCOc1cc2[nH]c(=S)n(C3CC3)c(=O)c2cc1OCC	none
N=c1c2c(-c3ccccc3)c(-c3ccccc3)oc2ncn1CCN1CCOCC1	none
COc1cc(S(=O)(=O)n2cnc(C)c2)ccc1Br	none
CCc1ccc2nc(SCC(=O)N3CC(=O)Nc4ccccc43)c(C#N)cc2c1	Autophagy mod active
COc1cc([C@@H]2c3cc4c(cc3[C@H](O)[C@H]3COC(=O)[C@H]23)OCO4)cc(OC)c1OC	none (no result: bCat nuc transl, CHOP inh, MT stabilize HCS)
CN(C)S(=O)(=O)c1ccc(N2CCCC2)c(C(=O)NC(c2ccccc2)c2ccccc2)c1	none
COc1ccccc1CN(C)CC(=O)Nc1ccccc1-c1ccccc1	none
COc1ccccc1NC(=O)C(=O)/C=C(\O)c1ccccc1	none (no result: Autophagy mod, L major viab, MT stabilize HCS)
O=C(O)/C=C/C(=O)Nc1cc(F)ccc1F	none (no result: Autophagy mod, L major viab, MT stabilize HCS)
COCCn1c(N)c(C(=O)OCc2ccccc2)c2nc3ccccc3nc21	none
COc1cc2c(cc1OC)C(c1cccs1)N(C(=O)c1cccnc1)CC2 (stereo not given)	bCat nuc transl 53, MT stabilize HCS 17
O=C(OCCN1CCOCC1)c1ccc(OCCN2CCOCC2)cc1	none (no result: bCat nuc transl)
CCN(CC)S(=O)(=O)c1ccc(-c2nnc(SCC(=O)N3c4ccccc4CC3C)n2CC)cc1 (stereo not given)	L major viab 91
Cc1c(N2C(=O)CS/C2=N\N=C\c2ccc(Cl)cc2)c(=O)n(-c2ccccc2)n1C	L major viab 76.9
O=C(Nc1ccccc1Oc1ccccc1)c1ccc(Br)o1	CHOP inh 86.2
C/C(=N/NC(=O)c1ccc(C)nc1)c1ccc2c(c1)CCCC2	none
CCCc1nccn1S(=O)(=O)c1cc(OC)ccc1OC	none
COc1ccccc1Nc1nnc(SCC2CCCCO2)s1 (stereo not given)	MT stabilize HCS 19
CCN(CC)C(C)C(=O)N1c2ccccc2Sc2ccccc21 (stereo not given)	none (no result: Dynein cargo inh, Autophagy mod, bCat nuc transl, L major viab, MT stabilize HCS)
COc1ccc(C(=O)Sc2ccc(Cl)cc2)cc1OC	L major viab 54
O=c1[nH]c2ccccc2n1CCC1CCCCC1	CHOP inh 86
Fc1ccc(C2c3[nH]c4ccccc4c3CCN2Cc2cccn2-c2ncccn2)cc1 (stereo not given)	L major viab 67
O=C(COc1ccc(Nc2ccccc2)cc1)OCC(=O)N1CCCCC1	none (no result: Autophagy mod, L major viab, MT stabilize HCS)
O=[N+]([O-])c1cc(-c2ccc(/C=N/c3nc4ccccn4c3-c3ccco3)o2)ccc1Cl	CHOP inh 91
CCOC(=O)c1c(-c2ccc(OC)cc2)csc1NC(=O)C1CCCO1 (stereo not given)	L major viab 52.3
COC1=C(c2ccccc2)C(=O)c2ccccc2C1=O	none
CN1CCN(CC(C)(C)NS(=O)(=O)c2ccc(Cl)cc2)CC1	L major viab 94
CCOc1ccc2nc(SCC(=O)N3c4ccccc4Sc4ccccc43)sc2c1	none
COc1ccc(-c2nc(Cn3c(SCc4cccc(F)c4)nc4ccncc43)c(C)o2)cc1OC	Autophagy mod active
Cc1ccc(CNC(=O)C(=O)Nc2nccs2)cc1	none
CCOc1ccccc1NC(=O)C(=O)/C=C(\O)c1cc(OC)ccc1OC	CHOP inh 95 (no result: bCat nuc transl)
O=C(Cn1nnc(-c2ccc(CN3CCOCC3)cc2)n1)N1CCCc2ccccc21	L major viab 84
OCCN1CCN(C(c2cccs2)c2ccc3cccnc3c2O)CC1 (stereo not given)	L major viab 53 (no result: Autophagy mod, CHOP inh)
Cc1ccc(CN2C(=O)CCC2C(=O)NCc2ccccc2Cl)cc1 (stereo not given)	none
O=C(Sc1cccc2cccnc12)c1ccc(F)cc1	L major viab 100, CHOP inh 91
O=C1NC(c2ccccc2)Nc2c1sc(=S)n2-c1ccccc1 (stereo not given)	none
O=C(CSc1nc(-c2ccncc2)nn1CC(=O)N1CCCCC1)NC1CCCC1	none
C=CCNC(=O)C(=O)NCCOc1ccccc1Cl	MT stabilize HCS 23
O=C(Nc1cccc(C(F)(F)F)c1)c1cccnc1NCCc1ccccc1	CHOP inh 75.0
O=S(=O)(c1ccc(Cl)c(C(F)(F)F)c1)N1CCN(CC(O)COCC2CCCO2)CC1 (stereo not given)	none
Cc1ccc(S(=O)(=O)N(C)C)cc1NC(=O)COC(=O)/C(=C/c1ccc(F)cc1)c1cccs1	none
O=C(CSc1nc2c(cnn2-c2ccccc2)c(=O)[nH]1)c1ccc(Cl)cc1	CHOP inh 91.5
CCOc1ccc(C(=O)OC2CCN(C)CC2)cc1	L major viab 100
O=C(NCc1cccnc1)C(=O)Nc1ccc2c(c1)OCO2	none
COc1ccccc1Cn1c(=O)c2ccccc2n2c(Sc3ncnc4sccc34)nnc12	L major viab 89
Cc1cc(C)nc(N2CCC(C(=O)NC3CCCc4ccccc43)CC2)n1 (stereo not given)	CHOP inh 73
O=C(COC(=O)c1c(Cl)ccc(Cl)c1Cl)NC1CCS(=O)(=O)C1 (stereo not given)	none
CC(=O)Nc1ccc(N/C=C/C(=O)C(C)(C)C)cc1	none
CCCc1cc2c(=O)c(-c3nc4ccccc4s3)c(COCC(=O)O)oc2cc1O	none
CCOC(=O)C1=C(c2ccccc2)NC(SCC(N)=O)=C(C#N)C1c1cccnc1 (stereo not given)	none
CCN(C(=O)CSc1nnc(-c2ccncc2)n1Cc1ccccc1)C1CCS(=O)(=O)C1 (stereo not given)	none
